Assays:
[1] = system: HCT-116; assay: Cytotoxicity against human HCT116 cells assessed as inhibition of tumor growth incubated for 72 hrs by luminometry; assay type: functional, cell-based; conditions: HCT-116, 72 h
In short: (§1)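 Cells seeded at 5000 per well in DMEM with 10% serum and left overnight. Compound added from DMSO dilutions (0.4% DMSO final) for 72 h. After 5 min at room temperature, ATPLite two-step lysis and substrate added, 5 min incubation, then luminescence read. Values are the mean of at least two experiments.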

[2] = Cytotoxicity against human NCI-ADR-RES cells overexpressing P-gp 1 assessed as inhibition of tumor growth incubated for 72 hrs by luminometry; assay type: functional, cell-based; in short: as §1
[3] = Metabolic stability in human liver microsomes assessed as percent of residual drug in presence of NADPH incubated for 40 mins by LC-ESI-MS/MS method; assay type: ADME, Microsome; conditions: liver microsomes, read-out: Stability
In short: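 Test article incubated in duplicate with human liver microsomes (0.5 mg/mL protein) in 100 mM potassium phosphate pH 7.4. Started with 1 mM NADPH. Stopped with acetonitrile at 0, 10, 20 and 40 min. LC-MS/MS peak area at 40 min reported as percent of 0 min. No-NADPH control incubated for 40 min.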

[4] = biological target: T1, Heat shock protein HSP90 (Homo sapiens, UniProt P07900+P08238); assay: Inhibition of human HSP90 using BODIPY labelled geldanamycin as substrate by fluorescence polarization assay; assay type: protein assay
[5] = biological target: T1, Heat shock protein HSP90; assay: Inhibition of human HSP90 in HCT116 cells expressing Her2 gene assessed as degradation of Her2 after 4 hrs by luciferase reporter gene assay; assay type: cell-based; conditions: hct-116
In short: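 HCT116 cells stably transfected with Her2 kinase domain (aa 641–975) fused to firefly luciferase. Seeded at 10 000 per well in DMEM with 10% serum and left overnight. Compound added from DMSO (0.4% final) for 4 h. Steady-Glo added at room temperature for 5 min, then luminescence read.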

[6] = Half life in Swiss nude mouse at 2.5 mg/kg, iv by LC-ESI-MS/MS method; assay type: ADME, organism-based; design: dose 2.5 mg/kg, route intravenous; conditions: in vivo
In short: (§2)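 Intravenous dose in mice, vehicle DMA/PEG300/EtOH/H2O 3/40/12/45. Sampling at 5, 15, 30, 60, 120, 240, 480 and 720 min, three or five animals per time point. Cardiac-puncture EDTA plasma. Acetonitrile protein precipitation with internal standard, then LC-ESI-MS/MS (10–10 000 ng/mL curve). Parameters by noncompartmental fit.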

[7] = AUC in Swiss nude mouse at 2.5 mg/kg, iv by LC-ESI-MS/MS method; assay type: ADME, organism-based; design: dose 2.5 mg/kg, route intravenous; conditions: plasma; in short: as §2
[8] = AUC in Swiss nude mouse at 10 mg/kg, po by LC-ESI-MS/MS method; assay type: ADME, organism-based; design: dose 10 mg/kg, route oral; conditions: plasma
In short: (§3)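 Mice dosed by oral gavage, vehicle DMA/PEG300/EtOH/H2O (3/40/12/45, v/v/v/v). Blood drawn by cardiac puncture into EDTA plasma. Three or five animals per time point. Plasma precipitated with acetonitrile plus internal standard. Quantified by LC-ESI-MS/MS against a 10–10 000 ng/mL standard curve with QC samples. Noncompartmental analysis.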

[9] = system: Mus musculus; assay: Hepatic clearance in Swiss nude mouse at 2.5 mg/kg, iv by LC-ESI-MS/MS method; assay type: ADME, organism-based, Liver; design: dose 2.5 mg/kg, route intravenous; conditions: in vivo; in short: as §2
[10] = Cmax in Swiss nude mouse at 10 mg/kg, po by LC-ESI-MS/MS method; assay type: ADME, organism-based; design: dose 10 mg/kg, route oral; conditions: in vivo; in short: as §3
[11] = Volume of distribution in Swiss nude mouse at 2.5 mg/kg, iv by LC-ESI-MS/MS method; assay type: ADME, organism-based; design: dose 2.5 mg/kg, route intravenous; conditions: in vivo; in short: as §2
[12] = Oral bioavailability in Swiss nude mouse at 10 mg/kg by LC-ESI-MS/MS method; assay type: ADME, organism-based; conditions: in vivo; in short: as §3
[13] = Tmax in Swiss nude mouse at 10 mg/kg, po by LC-ESI-MS/MS method; assay type: ADME, organism-based; design: dose 10 mg/kg, route oral; conditions: in vivo; in short: as §3

Compound	IC50 [1]	IC50 [2]	remaining at 40 min [3]	IC50 [4]	IC50 [5]	other results
Nc1ncnc2c1nc(Sc1cc3c(cc1Br)OCO3)n2CCC1CCN(CC2CCCCC2)CC1	1000 nM	722 nM	10%	240 nM	250 nM	
C[C@H](O)C(=O)N1CCC(CCn2c(Sc3cc4c(cc3Br)CCO4)nc3c(N)ncnc32)CC1	210 nM	11000 nM	21%	34 nM	28 nM	
Nc1ncnc2c1nc(Sc1cc3c(cc1Br)CCO3)n2CCC1CCN(C=O)CC1	90 nM	1800 nM		40 nM	10 nM	
CCCC(=O)N1CCC(CCn2c(Sc3cc4c(cc3Br)OCO4)nc3c(N)ncnc32)CC1	850 nM	2000 nM	0%	300 nM		
C[C@H](O)C(=O)N1CCC(CCn2c(Sc3cc4c(cc3Cl)OCO4)nc3c(N)ncnc32)CC1	2700 nM	20000 nM	32%	650 nM	540 nM	
Nc1ncnc2c1nc(Sc1cc3c(cc1Cl)OCO3)n2CCC1CCN(C=O)CC1	1400 nM	7600 nM	31%	210 nM	92 nM	
Nc1ncnc2c1nc(Sc1cc3c(cc1Br)OCO3)n2CCC1CCNCC1	4600 nM	> 100000 nM	78%	470 nM	950 nM	
Nc1ncnc2c1nc(Sc1cc3c(cc1Br)OCO3)n2CCC1CCC(F)(F)CC1			15%	1000 nM		
Cn1nnnc1N1CCC(CCn2c(Sc3cc4c(cc3Br)OCO4)nc3c(N)ncnc32)CC1	62 nM	130 nM	0%	45 nM	31 nM	
CN(C)CC(=O)N1CCC(CCn2c(Sc3cc4c(cc3Br)OCO4)nc3c(N)ncnc32)CC1	200 nM	100000 nM		70 nM	80 nM	
CC(C)(C)n1nnnc1N1CCC(CCn2c(Sc3cc4c(cc3Br)OCO4)nc3c(N)ncnc32)CC1				1800 nM		
Nc1ncnc2c1nc(Sc1cc3c(cc1Br)OCO3)n2CCC1CCN(C(=O)[C@@H]2CCCN2)CC1	830 nM	89000 nM	38%	60 nM	190 nM	
CN1CCOc2cc(Sc3nc4c(N)ncnc4n3CCC3CCN(C=O)CC3)c(Br)cc21	250 nM	100000 nM		65 nM	32 nM	
Nc1ncnc2c1nc(Sc1cc3c(cc1Br)OCO3)n2CCc1ccccc1F	200 nM		< 1%	30 nM	50 nM	
CC(=O)C(=O)N1CCC(CCn2c(Sc3cc4c(cc3Br)OCO4)nc3c(N)ncnc32)CC1	270 nM	100000 nM	2%	110 nM	34 nM	
Nc1ncnc2c1nc(Sc1cc3c(cc1Br)OCO3)n2CCC1CCN(CC(F)(F)F)CC1				600 nM		
CC(C)CN1CCC(CCn2c(Sc3cc4c(cc3Br)OCO4)nc3c(N)ncnc32)CC1		1980 nM		700 nM	110 nM	
Nc1ncnc2c1nc(Sc1cc3c(cc1Br)C(=O)CC3)n2CCC1CCN(C=O)CC1	270 nM	100000 nM	30%	60 nM	60 nM	
CC(C)C[C@H](N)C(=O)N1CCC(CCn2c(Sc3cc4c(cc3Br)OCO4)nc3c(N)ncnc32)CC1	890 nM	34000 nM	44%	68 nM	110 nM	

Compound	IC50 [1]	IC50 [2]	remaining at 40 min [3]	IC50 [4]	IC50 [5]	other results
Nc1ncnc2c1nc(Sc1cc3c(cc1Br)OCO3)n2CC[C@H]1CCCCN1C=O				190 nM		
N#Cc1cc2c(cc1Sc1nc3c(N)ncnc3n1CCC1CCN(C=O)CC1)OCO2	25000 nM		81%	210 nM	250 nM	
Nc1ncnc2c1nc(Sc1cc3c(cc1Br)OCO3)n2CCC1CCN(C(=O)C2CC2)CC1	650 nM	930 nM	1%	110 nM	110 nM	
Nc1ncnc2c1nc(Sc1cc3c(cc1Br)OCO3)n2CC[C@@H]1CCCCN1C=O				180 nM		
CC(C)(O)C(=O)N1CCC(CCn2c(Sc3cc4c(cc3Br)OCO4)nc3c(N)ncnc32)CC1				> 5000 nM		
Nc1ncnc2c1nc(Sc1cc3c(cc1Br)OCO3)n2CCc1ccccc1Cl [CHLORODERIVATIVE]	200 nM		< 1%	30 nM	50 nM	
Nc1ncnc2c1nc(Sc1cc3c(cc1Br)OCO3)n2CCC1CCOCC1	590 nM		0%	57 nM	90 nM	
Nc1ncnc2c1nc(Sc1cc3occc3cc1Br)n2CCC1CCN(C=O)CC1	260 nM	1100 nM	53%	59 nM	48 nM	half-life [6]: 18 min; AUC [7]: 880 ng·h/mL; AUC [8]: 4610 ng·h/mL; CLH [9]: 47.35 mL/min/kg; Cmax [10]: 2230 ng/mL; Vd [11]: 1.06 L/kg; bioavailability [12]: 131%; Tmax [13]: 30 min
Nc1ncnc2c1nc(Sc1cc3c(cc1Br)OCO3)n2CCc1ccccc1Br [BROMODERIVATIVE]	200 nM		< 1%	30 nM	50 nM	
CC(=O)N1CCC(CCn2c(Sc3cc4c(cc3Br)OCO4)nc3c(N)ncnc32)CC1	730 nM	3000 nM	17%	60 nM	90 nM	
Nc1ncnc2c1nc(Sc1cc3c(cc1Br)OCO3)n2CCC1CCN(C(=O)C2CCCC2)CC1	1300 nM	370 nM	0%	250 nM	250 nM	
Nc1ncnc2c1nc(Sc1cc3c(cc1Br)CCC3)n2CCC1CCN(C=O)CC1	20 nM	230 nM	1%	20 nM		
C[C@H](N)C(=O)N1CCC(CCn2c(Sc3cc4c(cc3Br)OCO4)nc3c(N)ncnc32)CC1	1200 nM	100000 nM	69%	110 nM	200 nM	
Nc1ncnc2c1nc(Sc1cc3c(cc1Br)OCC3)n2CCC1CCN(C=O)CC1	1200 nM	86000 nM	5%	400 nM	280 nM	
C#CCN1CCC(CCn2c(Sc3cc4c(cc3Br)OCO4)nc3c(N)ncnc32)CC1	740 nM	700 nM	10%	110 nM	100 nM	
Nc1ncnc2c1nc(Sc1cc3ccoc3cc1Br)n2CCC1CCN(C=O)CC1	4400 nM	7900 nM	51%	900 nM	660 nM	
CN1CCOc2cc(Br)c(Sc3nc4c(N)ncnc4n3CCC3CCN(C=O)CC3)cc21	1500 nM	20000 nM	0%	310 nM	210 nM	
CC(C)(N)C(=O)N1CCC(CCn2c(Sc3cc4c(cc3Br)OCO4)nc3c(N)ncnc32)CC1	1600 nM	50000 nM		180 nM	960 nM	
